Measured values: ChEMBL document CHEMBL1806442, “Synthesis of novel alkyltriazole tagged pyrido[2,3-d]pyrimidine derivatives and their anticancer activity” (Eur J Med Chem, 2011)
In brackets after ≈: the same amount, converted by molar mass.

What was measured:
Type in all cases: functional, cell-based
[1] = tested on: U-937; experiment: Cytotoxicity against human U937 cells after 24 hrs by MTT assay; details: U-937, 24 h
Method in brief: (§1)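 Cells kept in RPMI-1640 with 10% heat-inactivated FBS, 1 mM NaHCO3, 2 mM L-glutamine and 100 units/ml antibiotic. Seeded at 2 × 10^4 per well in 0.1 ml, left overnight, then given graded compound from DMSO stocks for 24 h. MTT added for a further 3 h at 37 °C, formazan dissolved in DMSO and read at 570 nm. Percent viability inhibition taken against untreated control; IC50 from linear regression.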

[2] = tested on: COLO 205; experiment: Cytotoxicity against human COLO205 cells after 24 hrs by MTT assay; details: COLO 205, 24 h; method in brief: as §1
[3] = tested on: THP-1; experiment: Cytotoxicity against human THP1 cells after 24 hrs by MTT assay; details: THP-1, 24 h; method in brief: as §1

SMILES | IC50 [1] [µg/mL] | IC50 [2] [µg/mL] | IC50 [3] [µg/mL]
O=c1c2c(C(F)(F)F)cc(-c3ccccc3)nc2ncn1Cc1cn(CCC(F)(F)C(F)(F)C(F)(F)C(F)(F)C(F)(F)C(F)(F)C(F)(F)C(F)(F)F)nn1 | > 200 | 163 (≈ 199 µM) | 79.1 (≈ 96.7 µM)
CCCCCCCCCCn1cc(Cn2cnc3nc(-c4ccccc4)cc(C(F)(F)F)c3c2=O)nn1 | 8.16 (≈ 15.9 µM) | 19.2 (≈ 37.6 µM) | 16.9 (≈ 33 µM)
Cc1nc2nc(-c3ccccc3)cc(C(F)(F)F)c2c(=O)n1Cc1cn(CCC(F)(F)C(F)(F)C(F)(F)C(F)(F)C(F)(F)C(F)(F)F)nn1 | > 200 | > 200 | > 200
Cc1nc2nc(-c3ccccc3)cc(C(F)(F)F)c2c(=O)n1Cc1cn(CCC(F)(F)C(F)(F)C(F)(F)C(F)(F)C(F)(F)C(F)(F)C(F)(F)C(F)(F)F)nn1 | 124 (≈ 149 µM) | > 200 | > 200
CCCCCCCCCCn1cc(Cn2c(C)nc3nc(-c4ccccc4)cc(C(F)(F)F)c3c2=O)nn1 | 6.2 (≈ 11.8 µM) | 15 (≈ 28.5 µM) | 11.3 (≈ 21.4 µM)
Cc1nc2nc(-c3ccccc3)cc(C(F)(F)F)c2c(=O)n1Cc1cn(-c2ccccc2)nn1 | > 200 | > 200 | > 200
CCc1nc2nc(-c3ccccc3)cc(C(F)(F)F)c2c(=O)n1Cc1cn(CCC(F)(F)C(F)(F)C(F)(F)C(F)(F)C(F)(F)C(F)(F)F)nn1 | > 200 | > 200 | > 200
CCc1nc2nc(-c3ccccc3)cc(C(F)(F)F)c2c(=O)n1Cc1cn(CCC(F)(F)C(F)(F)C(F)(F)C(F)(F)C(F)(F)C(F)(F)C(F)(F)C(F)(F)F)nn1 | > 200 | > 200 | > 200
CCCCCCCCCCn1cc(Cn2c(CC)nc3nc(-c4ccccc4)cc(C(F)(F)F)c3c2=O)nn1 | 17.8 (≈ 33 µM) | > 200 | 82.6 (≈ 153 µM)
CC(C)c1nc2nc(-c3ccccc3)cc(C(F)(F)F)c2c(=O)n1Cc1cn(CCC(F)(F)C(F)(F)C(F)(F)C(F)(F)C(F)(F)C(F)(F)C(F)(F)C(F)(F)F)nn1 | 8.35 (≈ 9.7 µM) | > 200 | 142 (≈ 165 µM)
CCCCCCc1nc2nc(-c3ccccc3)cc(C(F)(F)F)c2c(=O)n1Cc1cn(CCC(F)(F)C(F)(F)C(F)(F)C(F)(F)C(F)(F)C(F)(F)F)nn1 | 7.56 (≈ 9.42 µM) | 132 (≈ 165 µM) | > 200
CCCCCCc1nc2nc(-c3ccccc3)cc(C(F)(F)F)c2c(=O)n1Cc1cn(CCC(F)(F)C(F)(F)C(F)(F)C(F)(F)C(F)(F)C(F)(F)C(F)(F)C(F)(F)F)nn1 | > 200 | > 200 | > 200
Cc1nc(OCc2cn(CCC(F)(F)C(F)(F)C(F)(F)C(F)(F)C(F)(F)C(F)(F)C(F)(F)C(F)(F)F)nn2)c2c(C(F)(F)F)cc(-c3ccccc3)nc2n1 | 22.4 (≈ 26.9 µM) | > 200 | 107 (≈ 129 µM)
CCc1nc(OCc2cn(CCC(F)(F)C(F)(F)C(F)(F)C(F)(F)C(F)(F)C(F)(F)F)nn2)c2c(C(F)(F)F)cc(-c3ccccc3)nc2n1 | 9.22 (≈ 12.4 µM) | > 200 | > 200
FC(F)(F)c1cc(-c2ccccc2)nc2nc(-c3ccccc3)nc(OCc3cn(CCC(F)(F)C(F)(F)C(F)(F)C(F)(F)C(F)(F)C(F)(F)C(F)(F)C(F)(F)F)nn3)c12 | 44.4 (≈ 49.6 µM) | > 200 | > 200
COc1cc([C@@H]2c3cc4c(cc3[C@@H](O[C@@H]3O[C@@H]5CO[C@@H](C)O[C@H]5[C@H](O)[C@H]3O)[C@H]3COC(=O)[C@H]23)OCO4)cc(OC)c1O [ETOPOSIDE] | 17.9 (≈ 30.5 µM) | 7.24 (≈ 12.3 µM) | 2.16 (≈ 3.67 µM)
